According to ChEMBL document CHEMBL4373710, “DNA Structural Alteration Leading to Antibacterial Properties of 6-Nitroquinoxaline Derivatives” (J Med Chem, 2019):
In brackets after ≈: the same amount, converted by molar mass. Activity calls are given as the source filed them. No cut-off for these calls is given here.

How the values were obtained:
[1] = tested on: Staphylococcus epidermidis; experiment: Antibacterial activity against Staphylococcus epidermidis MTCC3615 by broth microdilution assay; type: functional
Procedure, shortened: (§1)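 Broth microdilution per CLSI; 5×10^5 cfu/mL bacteria in LB broth; compounds from DMSO stocks, final DMSO under 0.6%, with DMSO control. Plates incubated at the strain's recommended growth temperature and time; growth read as OD600.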

[2] = Antibacterial activity against Arthrobacter chlorophenolicus A6MTCC3706 by broth microdilution assay; type: functional; conditions: Pseudarthrobacter chlorophenolicus; procedure, shortened: as §1
HEK293 = experiment: Cytotoxicity against HEK293 cells measured after 24 hrs by MTT assay; type: cell-based; conditions: Homo sapiens, HEK293, 24 h
Procedure, shortened: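 HEK 293 cells, 4000/well, seeded overnight in DMEM + 10% FBS at 37°C in CO2; compound dose series for 24 h (final DMSO <0.5%, DMSO-only control). MTT at 1 mg/mL final for 3 h, formazan dissolved in DMSO, absorbance 595 nm; IC50 from triplicate OD data.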

DNA [3] = experiment: Binding affinity to Staphylococcus aureus DNA assessed as induction of structural changes by EtBr staining based agarose gel shift assay; type: nucleic-acid assay
Procedure, shortened: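 S. aureus genomic DNA incubated with compound at stated [compound]:[DNA bp] ratios, 16 h at 37 °C, in NaP buffer pH 7 with 10 mM NaCl. Run on agarose gel, stained with EtBr (1 µg/mL) and classed as supercoiled, structurally altered or condensed.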

Calf thymus DNA = experiment: Binding affinity to calf thymus DNA assessed as appearance of induced CD at […] by circular dichroism method; type: nucleic-acid assay; conditions: Bos taurus
[4] = tested on: Poly(dA-dT)oligonucleotide; experiment: Binding affinity to poly(dA-dT) DNA (unknown origin) assessed as change in B-DNA structure up to 6:1 compound to DNA ratio by circular dichroism method; type: nucleic-acid assay
Procedure, shortened: (§2)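 Poly(dA-dT)·poly(dA-dT) or poly(dG-dC)·poly(dG-dC) held at 10 µM. Titrated with compound from 20 to 60 µM and followed by circular dichroism for change in the B-DNA band and appearance of induced CD.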

[5] = tested on: Poly(dA-dT)oligonucleotide; experiment: Binding affinity to poly(dA-dT) DNA (unknown origin) assessed as appearance of induced CD up to 6:1 compound to DNA ratio by circular dichroism method; type: nucleic-acid assay; procedure, shortened: as §2
DNA [6] = experiment: Binding affinity to DNA isolated from HEK293 cells assessed as change in ellipticity at 262 nm at 15 to 180 uM by circular dichroism method; type: ADME, cell-free; conditions: human
DNA [7] = experiment: Inhibition of ethidium bromide binding to Staphylococcus aureus DNA assessed as Stern-Volmer quenching constant by fluorescence assay; type: nucleic-acid assay
Procedure, shortened: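 Fluorescence intercalator displacement: S. aureus genomic DNA 10 µM plus EtBr 5 µM in 10 mM NaP pH 7, 10 mM NaCl, 1% DMSO, at 25 and 37 °C; titrated with 2.5–100 µM compound. Excitation 480 nm, emission 520–700 nm, inner-filter corrected, triplicates; Stern–Volmer analysis, F0/F = 1 + Ksv[Q].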

DNA [8] = experiment: Inhibition of ethidium bromide binding to Staphylococcus aureus DNA at 37 degC by fluorescence assay; type: nucleic-acid assay
Procedure, shortened: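 S. aureus genomic DNA (10 µM) with EtBr (5 µM) in 10 mM NaP pH 7, 10 mM NaCl and 1% DMSO, at 25 and 37 °C. Titrated with compound from 2.5 to 100 µM. Excitation 480 nm, emission scanned 520–700 nm, corrected for inner filter. Stern–Volmer analysis, triplicates. Variants: pH 6–8, or NaCl raised to 50 and 200 mM.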

DNA [9] = experiment: Binding affinity to Staphylococcus aureus DNA assessed as transition of local to global DNA at 1:1 to 3:1 compound to DNA ratio by atomic force microscopic analysis; type: nucleic-acid assay
Procedure, shortened: (§3)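 Isolated S. aureus genomic DNA (2.8 Mbp) treated with compound at increasing [compound]:[DNA bp] ratios, up to 3:1. Imaged by atomic force microscopy against untreated DNA.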

DNA [10] = experiment: Binding affinity to Staphylococcus aureus DNA assessed as formation of DNA superstructure at 1:1 to 3:1 compound to DNA ratio by atomic force microscopic analysis; type: nucleic-acid assay; procedure, shortened: as §3
DNA [11] = experiment: Binding affinity to Staphylococcus aureus DNA assessed as relaxation of DNA strand at 1:1 compound to DNA ratio by atomic force microscopic analysis; type: nucleic-acid assay; procedure, shortened: as §3
DNA [12] = experiment: Binding affinity to Staphylococcus aureus DNA assessed as DNA condensation at 3:1 compound to DNA ratio by atomic force microscopic analysis; type: nucleic-acid assay; procedure, shortened: as §3
DNA [13] = experiment: Induction of DNA condensation in Staphylococcus aureus assessed as decrease in nucleoid area at 10 uM after 1 hr by DAPI staining-based confocal laser scanning fluorescence microscopic analysis relative to control; type: nucleic-acid assay; design: scale not given: the % may be the effect or the level left
Procedure, shortened: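 S. aureus grown 6 h at 37 °C, washed into PBS and exposed to 10 µM compound or 0.5% DMSO for 1 h at 37 °C with shaking. Fixed in paraformaldehyde for 30 min at 4 °C, then DAPI-stained for 5 min. Nucleoid and cell areas measured from phase contrast/DAPI images; N/C ratio from 35 cells over three independent experiments, mean ± SD.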

Staphylococcus aureus [14] = experiment: Inhibition of DNA synthesis in Staphylococcus aureus at 3.5 uM measured after 1 hr by BrdU incorporation assay; type: functional, organism-based
Procedure, shortened: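 Log-phase S. aureus (10^5–10^6 CFU/mL) exposed to 3.5 µM for 1 h at 37°C, then BrdU pulse for 30 min; fixed in paraformaldehyde, permeabilised (Triton X-100/lysostaphin), DNA denatured in 2N HCl, stained with FITC anti-BrdU antibody, confocal imaging.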

Staphylococcus aureus [15] = experiment: Induction of DNA breaks in Staphylococcus aureus at 3.5 uM by TUNEL staining based confocal laser scanning fluorescence microscopic analysis; type: functional, organism-based
Procedure, shortened: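 S. aureus treated with 3.5 µM or 0.5% DMSO; pelleted, fixed in 16% paraformaldehyde 30 min at 4°C, permeabilised with 0.2% Triton X-100 plus lysostaphin 0.05 mg/mL; TdT tailing with fluorescent nucleotides 60 min at 37°C, stopped with 2X SSC; confocal imaging with fluorescein filter.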

Staphylococcus aureus [16] = experiment: Induction of morphological changes in Staphylococcus aureus assessed as cell aggregation at 3.5 to 5 uM by atomic force microscopic analysis; type: functional, organism-based
Staphylococcus aureus [17] = experiment: Induction of morphological changes in Staphylococcus aureus at 3.5 uM measured after 6 hrs by acridine orange dye based confocal laser scanning fluorescence microscopic analysis; type: functional, organism-based
Procedure, shortened: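 S. aureus with 3.5 µM for 6 h at 37°C; fixed in paraformaldehyde, permeabilised with 0.2% Triton X-100 and lysostaphin 0.05 mg/mL; stained with acridine orange 3 µM for 5 min at 37°C; confocal imaging at 60X.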

Staphylococcus aureus [18] = experiment: Disruption of cell membrane in Staphylococcus aureus assessed as accumulation of propidium iodide negative cells at 3.5 uM by flow cytometric analysis (reference value: 98.2%); type: functional
[19] = tested on: Staphylococcus epidermidis; experiment: Disruption of preformed biofilm in Staphylococcus epidermidis up to 4 times MIC measured after 12 hrs by crystal violet staining based light microscopic analysis; type: functional, organism-based
Procedure, shortened: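 Planktonic cells washed off; 1% crystal violet 10 min, solubilised in 30% acetic acid, A550 read; wells also imaged at 20X by light microscopy.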

Escherichia coli = experiment: Disruption of membrane integrity in Escherichia coli assessed as increase in extracellular ALK level at 3.5 to 5 uM measured after 2 hrs by PLP substrate based assay

MIC [1]: 2.24 µg/mL (≈ 4.99 µM) | MIC [2]: 0.897 µg/mL (≈ 2 µM) | Activity (DNA [3]): Dose-dependent effect | Activity (Calf thymus DNA): Dose-dependent effect | Activity [4]: inactive | Activity [5]: inactive | Activity (DNA [6]): Active | KSV (DNA [7]): 1 ×10⁴ /M | inhibition (DNA [8]): Active | Activity (DNA [9]): Active | Activity (DNA [10]): Active | Activity (DNA [11]): Active | Activity (DNA [12]): Active | Activity (DNA [13]): 30%
SMILES: CN(C)CCCNc1nc2cc([N+](=O)[O-])ccc2nc1NCc1ccc(C(F)(F)F)cc1
IC50 (HEK293): 5.66 µg/mL (≈ 12.6 µM) | inhibition (Staphylococcus aureus [14]): Active | Activity (Staphylococcus aureus [15]): Active | Activity (Staphylococcus aureus [16]): Active | Activity (Staphylococcus aureus [17]): Active | Activity (Staphylococcus aureus [18]): 91.6% | Activity [19]: Active | Activity (Escherichia coli): Active
